Compound activity as filed in PubChem.
UCH37 inh: inhibitors of human deubiquitinating enzyme UCH37. Q9Y5K5. purified proteasome/UCH37, Ub-AMC cleavage fluorescence. inhibition, % (concentration not given with the values). 330,000 compounds, 0.33% hits. AID 588478;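 active = mean inhibition over replicate wells above about 20%, limit read from the data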
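Test system – human UCH37 enzyme supplied as purified proteasome complex · Incubation – 30 min preincubation with enzyme, 25 min cleavage at room temperature · Detection – AMC fluorescence from Ub-AMC cleavage, excitation 355 nm, emission 460 nm · Benchmarks – no-proteasome wells (full inhibition) and compound-free wells (no inhibition)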
PKA-R1A act: activates the PKA-R1A holoenzyme complex; 340,000 compounds, 0.083% hits; AID 504707; activation, % at 11.4 µM; PKA-R1A dissociation, Cy5-IP20 fluorescence polarization; scaled: DMSO 0%, 113 µM cGMP 100%; P00514+P68181;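 active = percent activation above the mean of all tested compounds plus 3 SD, cut at about 19% in these data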;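 note: higher means more PKAc released from R1A so a rise in polarization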
PKA-R2B act: activators of human PKA-R2B complex | P22694+P31323 | 340,000 compounds, 0.079% hits | activation, % at 11.4 µM | PKA-R2B holoenzyme dissociation, Cy5-IP20 fluorescence polarization; R2B truncated from residue 108, S112A mutant; 0% DMSO only, 100% 113 µM cGMP | AID 504700;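 active = activation above a cutoff set at the mean over all compounds plus 3 SD, cut at about 18% in these data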;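 note: higher means more holoenzyme dissociation and a rise in polarization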
Rin1-Abl PPI inh: blocks binding of human Rin1 to Abl; inhibition, % at 7.35 µM; TR-FRET Rin1/Abl binding, biochemical; P00519+Q13671; 360,000 compounds, 0.4% hits; in the data active = inhibition above about 5%, passing the limit was not always enough
Rin1 Abl conf: Rin1-Abl interaction inhibition confirmation. AID 602124. inhibition, % at 7.35 µM. TR-FRET Rin1-Abl binding, purified proteins. 1,300 compounds, 49% hits. shares compounds with Rin1-Abl PPI inh; in the data active = inhibition above about 6.5%
GFP quench-1: counter-screen for Rin1-Abl inhibitors: GFP fluorescence quenchers; shares compounds with Rin1-Abl PPI inh; inhibition, % at 6.75 µM; inhibitors/quenchers counterscreen; AID 602125; 1,300 compounds, 8.5% hits; in the data active = inhibition above about 6.5%;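 note: ABL1-eGFP fusion protein alone without its partner RIN1-SBP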
GFP quench dose: counter-screen for Rin1-Abl inhibitors: GFP quenchers, dose response. shares compounds with Rin1-Abl PPI inh. GFP fluorescence interference/quenching counterscreen. IC50, µM. 230 tested, under 10 active. AID 602182;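 note: ABL1-eGFP fusion protein alone without its RIN1 binding partner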
GFP quench-2: GFP quenching artifact for Rin1-Abl inhibitor hits | shares compounds with Rin1-Abl PPI inh | GFP fluorescence quenching counterscreen, biochemical | IC50, µM | 25 tested, under 10 active | AID 602397
Numbers stand for hits; n = inactive; x = no result shown. In the library only some 0.79% were active in any assay of this set; here they are far more common. Unless noted, the rule behind the calls is not given here.

SMILES | UCH37 inh | PKA-R1A act | PKA-R2B act | Rin1-Abl PPI inh | Rin1 Abl conf | GFP quench-1 | others
O=C(CCCNC(=O)/C(=C\c1ccccc1F)NC(=O)c1ccccc1)OCc1ccccc1 | n | n | n | n | x | x
Cc1ccc(C)c(NC(=O)CN(C)C(=O)c2cc(-c3cccs3)nn2-c2ccccc2)c1 | n | n | n | n | x | x
Cc1ccccc1OCCNCC(C)O (stereo not given) | n | n | n | 9.0 | n | n
O=C(O)/C=C/c1coc2ccccc2c1=O | n | n | n | n | x | x
COc1ccc(NS(=O)(=O)c2cccc(C(=O)NC3CCN(Cc4ccccc4)CC3)c2)cc1 | n | n | n | n | x | x
CCc1ccccc1NC(=O)CC1SCCNC1=O (stereo not given) | n | n | n | n | x | x
O=C1N(Cc2cccnc2)C[C@@H]2C[C@@H](c3ccc4nsnc4c3)N3CCC[C@@]123 | n | n | n | 16 | 16 | n
CCCNC(=O)c1cc(C2CCCCN2C(=O)c2ccc3c(c2)CCO3)on1 (stereo not given) | x | x | x | 15 | n | n
Cc1ccc(C(=O)NCCc2nnc3ccc(SCC(=O)N4CCCC4)nn23)cc1 | n | n | n | 14.9 | 10.8 | n
O=C1Nc2cccnc2N(C(=O)CCl)c2ccccc21 | n | n | n | 43 | n | n
S=C(NCCN1CCCCC1)Nc1ccccc1 | n | n | n | 9.0 | n | n
CCOC(=O)CCCCCC(=O)Nc1ccc2c(c1)CC(=O)N([C@H](C)CO)C[C@@H](C)[C@H](CN(C)Cc1ccc3c(c1)OCO3)O2 | n | n | n | 16 | 18 | n | GFP quench dose=n
CCCCn1c(NC(=O)c2ccco2)c(S(=O)(=O)c2ccc(C)cc2)c2nc3ccccc3nc21 | n | n | n | n | x | x
CN(C)c1ccc(/C=C(\NC(=O)c2ccccc2)C(=O)NCCCN2CCOCC2)cc1 | n | n | n | n | x | x
C[C@@H]1CN([C@@H](C)CO)C(=O)c2cc(NC(=O)CCC(F)(F)F)ccc2O[C@H]1CN(C)S(=O)(=O)c1ccc(Cl)cc1 | n | n | n | n | x | x
CCCc1cc(=O)[nH]c(SCC(=O)Nc2ccc3ccccc3c2)n1 | n | n | n | n | x | x
C#Cc1ccc([C@H]2C=C(C(=O)NCc3nc4ccccc4[nH]3)O[C@@H](OCc3ccc(CO)cc3)C2)cc1 | n | n | n | n | x | x
Cc1ccc(S(=O)(=O)N2CCOCC2)cc1NC(=O)CN(C)C1CCS(=O)(=O)C1 (stereo not given) | x | n | n | n | x | x
Cn1c(=NC(=O)C2=NNC(=O)CC2)sc2ccccc21 | n | n | n | n | x | x
Cc1ccc(C)c2[nH]c(=O)c(C(c3nnnn3Cc3ccco3)N3CCc4ccccc4C3)cc12 (stereo not given) | n | n | n | 6.2 | n | n
COc1ccc(OC)c(NC(=O)CC2C(=O)NCCN2C(=O)Nc2cccc(Cl)c2)c1 (stereo not given) | n | n | n | 9.2 | 13 | n
CN(C)c1ccc(-c2cc(O)c3ncccc3c2)cc1 | x | n | n | n | x | x
Cc1cc(C)c(S(=O)(=O)N2CCCC(C(=O)N3CCOCC3)C2)c(C)c1 (stereo not given) | n | n | n | 11 | 8.9 | n
CCCn1c(N)c(Sc2ccccc2)c(=O)n(CCC)c1=O | n | n | n | n | x | x
O=C(CCN1C(=O)C2C3C=CC(C3)C2C1=O)N1CCN(c2cccc(Cl)c2)CC1 (stereo not given) | n | n | n | n | x | x
SMILES | UCH37 inh | PKA-R1A act | PKA-R2B act | Rin1-Abl PPI inh | Rin1 Abl conf | GFP quench-1 | others
COc1cccc(N=C2SC(C(=O)Nc3ccc(F)cc3)CC(=O)N2C)c1 (stereo not given) | n | n | n | 10 | n | n
O=C(CC1SCCNC1=O)Nc1cccc(Cl)c1 (stereo not given) | n | n | n | 9.6 | 19 | n | GFP quench dose=n
CN(C)c1ccc(CNC(=O)C2Cc3c(-c4cccc(C(N)=O)c4)ccnc3O2)cc1 (stereo not given) | x | x | x | 7.0 | 7.2 | n
Cc1ccccc1C(=O)N1CCC(C(=O)Nc2ccc(S(=O)(=O)N3CCOCC3)cc2)CC1 | n | n | n | n | x | x
O=C(Nc1ccc(S(=O)(=O)Nc2ccccc2)cc1)C1CC1 | n | n | n | 10.7 | n | n
COc1ccc(C(=O)N/N=C(\C)c2ccc3c(c2)C2C=CCC2C(c2ccccc2)N3)cc1 (stereo not given) | x | n | n | n | x | x
Cc1cc(C)cc(C(=O)N2CCCCC2)c1 | n | n | n | n | x | x
Cc1nc(S/C(=C/c2ccc(-c3ccc(C(=O)O)cc3)o2)C(=O)O)n[nH]1 | x | n | n | n | x | x
CC(C)[C@@H]1CN=C(N)N1C[C@@H]1CCCN1C[C@H](C)N1C[C@@H](Cc2ccccc2)N(CCc2ccc(Cl)c(Cl)c2)C1=N | n | n | n | n | x | x
CC1(c2nnc(-c3ccccc3)o2)CC(c2ccncc2)=NO1 (stereo not given) | n | n | n | n | x | x
CC(=O)c1ccc(OCc2cc(C(=O)N3CCC[C@H]3CO)no2)cc1 | n | n | n | 11 | 10 | n
O=c1[nH]c(/C=C\c2ccc(O)c(O)c2)nc(O)c1[N+](=O)[O-] | x | n | n | 8.3 | 8.2 | n
CC(C)N1CCC(=NNc2ccc(S(=O)(=O)N3CCOCC3)cc2[N+](=O)[O-])CC1 | n | n | n | n | x | x
CC1=NN(c2ccccc2)C(=O)/C1=C\c1ccc(Oc2ccc([N+](=O)[O-])cc2[N+](=O)[O-])cc1 | n | n | n | 7.4 | n | n
Oc1ccc(/C=N/N=C/c2ccc(O)c(O)c2)cc1O | x | n | n | 23 | 57 | 16
COC(=O)c1ccc(CSc2nnc(-c3ccccc3)n2C)o1 | x | n | n | 23 | 32 | n | GFP quench dose=n
CCOC(=O)c1ccc(NC(=O)COc2ccccc2CNC2CCCC2)cc1 | n | n | n | 31 | 34 | n | GFP quench dose=n
CCn1c(CN2CCOCC2)nnc1SCC(=O)Nc1ccccc1C | x | n | n | n | x | x
O=C(CC1SCCNC1=O)Nc1cccc(C(F)(F)F)c1 (stereo not given) | n | n | n | 7.8 | n | n
CCOc1cccc(C=NNc2ccc(S(=O)(=O)Nc3ccccc3C(=O)O)cc2[N+](=O)[O-])c1O | n | n | n | n | x | x
COC(=O)c1ccc(CSc2nnnn2-c2ccccc2)o1 | n | n | n | n | x | x
COc1ccccc1C1C(C(N)=O)=C(C)Nc2nc(-c3ccccc3Cl)nn21 (stereo not given) | n | n | n | n | x | x
Cn1c(=O)oc2cc(S(=O)(=O)N3CCCC(C(=O)Nc4nccs4)C3)ccc21 (stereo not given) | x | n | n | 11 | n | n
FC(F)(F)c1cnc(NNC(=S)Nc2ccccc2Cl)c(Cl)c1 | n | n | n | 5.7 | n | n
COC(=O)c1ccc(CSc2nnc(-c3c[nH]c4ccccc34)n2C)o1 | n | n | n | 26 | 32 | n | GFP quench dose=n
Cc1ccc(NC(=O)C2=C(O)c3sccc3N(C)S2(=O)=O)cc1 | n | n | n | n | x | x
COc1ccccc1C(=O)NNC(=O)c1nn(Cc2ccccc2)c(=O)c2ccccc12 | n | n | n | n | x | x
